Screening results deposited in PubChem by several laboratories.
MT stabilizer = microtubule stabilization, imaging screen. HeLa tubulin immunostaining HCS, 24 h; share of cells brighter than vehicle mean+2SD. AID 2205. hit rate 0.83% among 200,000. % tubulin-high responders, % at 10 µM;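 active means plate Z-score above 3 for both tubulin-high and condensed-nucleus cell shares, with cell loss under 80%, at 10 µM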;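 further: anti alpha tubulin signal scored within the nucleus-defined area of each cell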
Autophagy HCS = alters autophagy in cells; calls only at 10 µM (by protocol); MEF GFP-LC3 puncta imaging; test concentration mostly 10 µM; AID 463193; hit rate 0.98% among 190,000;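 active means percentage of spot-positive cells more than 3 SD above its plate mean, without a fluorescence outlier flag or 80% toxicity; inconclusive means no clear call, values can overlap the other calls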
b-catenin transl = modulators of beta-catenin nuclear translocation; HeLa beta-catenin nuclear translocation, immunofluorescence imaging; nuclear translocation activity, % at 5 µM; hit rate 0.3% among 190,000; AID 1665;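 active means nuclear translocation activity above 50% at 5 µM, with a well cell count of 50 or more; inconclusive means wells under 50 cells across six images, flagged as toxic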;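 further: per-cell ratio of nuclear to cytoplasmic median beta-catenin stain intensity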
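Assay system: human HeLa cells, native beta-catenin; doses: 5 µM primary, 0.02–20 µM confirmation; incubation: compound treatment 24 h, 37°C, 5% CO2; technique: fluorescence imaging of beta-catenin antibody stain plus DAPI; measure: % activation, nuclear-to-cytoplasmic median beta-catenin signal ratio per cell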
Dynein cargo inh = dynein cargo transport inhibition; z-score, hits read low; AID 1381; hit rate 0.47% among 220,000; 3617.4 mouse cells, GR-EGFP nuclear translocation imaging; test concentration mostly 20 µM; stimulated with dexamethasone, 1 µM; hits give low values;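 active means plate z-score of nuclear minus cytoplasmic receptor signal below a set negative limit, without overly bright fluorescence or cell loss, cut at about -3.5 in these data, passing the limit was not always enough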;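 further: z-score of nuclear minus cytoplasmic ring GR-EGFP intensity difference per well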
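Buffer or medium: tet-free medium with charcoal-stripped serum / Also added: dexamethasone agonist, 1.0 µM final, for 30 min / Timing: induction 48 h, compound 1 h, agonist 30 min / Measured by: high-content fluorescence imaging after fixation / Read-out: nuclear-to-cytoplasmic GR-EGFP distribution per well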
Lmaj promast = reduces viability of Leishmania major promastigotes | AID 1063 | hit rate 9% among 200,000 | resazurin fluorescence viability | inhibition, % at 10 µM; in the data active means inhibition above about 50%;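 further: promastigotes grown with compound for 44 hours at 28 °C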
CHOP inh = CHOP inhibition in unfolded protein response. CHO-K1 CHOP-promoter luciferase, tunicamycin-induced, 15-18 h. inhibition, % at 10 µM. hit rate 3.8% among 220,000. AID 2732;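 active means compounds that reduced the stress-induced luciferase reporter signal by more than about 70% of percent inhibition, limit read from the data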
Hits are given with their value; 0 = inactive; ? = inconclusive; - = not tested or not shown; + = active, no number. Rows were chosen to be rich in hits. Some 12% of all compounds tested hit in one or more screens of this group.

SMILES	MT stabilizer	Autophagy HCS	b-catenin transl	Dynein cargo inh	Lmaj promast	CHOP inh
CN(C1=C(NC(=O)c2ccccc2)C(=O)c2ccccc2C1=O)C1CCS(=O)(=O)C1 (centres undefined)	0	0	0	0	99	107
Cc1ccc(N2CCN(CC(O)COc3ccc([N+](=O)[O-])cc3)CC2)cc1 (centres undefined)	0	0	0	0	97	0
CCOC(=O)C1(Cc2ccc(Cl)cc2)CCN(Cc2cnc(N)nc2)CC1	0	0	0	0	53.2	0
Cc1cc(C(=O)N2CCN(c3ccccc3)CC2)c(C)o1	0	0	0	0	0	0
COc1cccc(-c2nc(COc3ccc(Cl)cc3Cl)no2)c1	-	-	0	0	-	0
CCCCn1c(=N)n(CC(O)COc2ccc(C)cc2)c2ccccc21 (centres undefined)	0	0	0	0	101	72
C=CCOc1c(Br)cc(CNn2nnnc2N)cc1OCC	0	0	0	0	0	0
CC1CCCN(CC(=O)Nc2ccc(S(=O)(=O)N3CCCCCC3)cc2)C1 (centres undefined)	0	0	0	0	84	0
CC(=O)N1N=C(c2ccc(C)cc2)OC1c1ccc(C)cc1 (centres undefined)	0	0	-	0	0	75.0
Cc1cc2nc(SCC(=O)Nc3ccccc3C(=O)O)[nH]c2cc1C	0	0	0	0	0	0
CCCCCn1c(CN2CCN(C)CC2)nc2c1c(=O)n(C)c(=O)n2C	0	-	0	0	0	0
C=C(C)C(=O)N1CC2(CC(c3cccc(NC(=O)/C(C)=C\C)c3)=NO2)C[C@H]1C(N)=O (some centres undefined)	-	-	0	0	-	0
CC(C)NC(=O)C1CC(=O)N(c2ccc(F)c(Cl)c2)C1 (centres undefined)	0	0	0	0	0	0
COc1ccc(C(C)(C)C)cc1NC(=S)NCCN1CCOCC1	0	0	0	0	0	0
CN(C)S(=O)(=O)c1cccc(NC(=O)c2ccc(OC(F)(F)F)cc2)c1	0	0	0	0	57	0
Nc1c2c(nc3ccccc13)N(C1CCCCC1)CC2	-	-	0	-	-	0
Cc1c(Cl)cccc1NC(=O)Cn1cc(C(F)(F)F)cc(Cl)c1=O	0	0	0	0	0	0
COc1ccc(-n2cc(CNC3CCC(O)CC3)c(-c3cccc(F)c3)n2)cc1 (centres undefined)	0	0	0	0	84.5	0
CCN(CCO)Cc1csc2ccc(Br)cc12	0	0	0	0	99	0
O=C(CN1C(=O)/C(=C/c2c(F)cccc2Cl)Oc2ccccc21)NCc1ccco1	19	0	0	0	0	0
CCCCNC(=S)N(C)/N=C/c1c(C)[nH]c2ccccc12	0	+	-	0	56	72
CCCn1c(SCC(=O)N2c3ccccc3Sc3ccccc32)nc2c1c(=O)n(C)c(=O)n2C	0	0	0	0	62	0
CCC(=NCCc1c(C)[nH]c2ccc(C)cc12)C1=C(O)CC(c2ccccc2)CC1=O (centres undefined)	15.5	0	135.3	0	0	0
COc1cccc(/C=C/C(=C2/C(=O)N(c3ccccc3)N=C2C)c2ccc(Br)cc2)c1OC	0	0	0	0	100.0	0
COc1ccc(-c2csc(C3=C(O)CN(Cc4ccc(Cl)cc4)C3=N)n2)cc1OC	0	0	0	0	58	0
SMILES	MT stabilizer	Autophagy HCS	b-catenin transl	Dynein cargo inh	Lmaj promast	CHOP inh
CCO[C@@H]1OC(C(=O)NCc2ccccc2)=C[C@H](C2CCCCC2)[C@H]1CCCO	0	0	0	0	51	0
COc1cc(/C=N/NC(=O)C2C3CCCCC32C)cc(Br)c1O (centres undefined)	0	0	0	0	0	0
Cc1cc(C)nc(-n2ncc3c2CC(c2cccc(Cl)c2)CC3=O)n1 (centres undefined)	0	0	0	0	0	0
Cc1c(NS(=O)(=O)c2ccc(N(C)C3CCCCC3)c([N+](=O)[O-])c2)c(=O)n(-c2ccccc2)n1C	0	0	0	0	50	0
O=[N+]([O-])c1ccc(-n2cccc2/C=N/Nc2nc(N3CCCCC3)nc(N3CCCCC3)n2)cc1	0	0	0	0	0	0
COc1ccccc1C1NC(=O)NC(C)=C1C(=O)OC1CCCCC1 (centres undefined)	0	0	0	0	0	0
CCc1sc(NC(=O)c2cc3ccccc3oc2=O)nc1-c1cccs1	0	0	0	0	0	0
CC(=O)Nc1cccc(NC(=S)Nc2ccc(F)cc2F)c1	0	0	0	0	0	0
CCc1cc(C(=O)OC)c(NC(=O)CC2Nc3cc(C)c(C)cc3NC2=O)s1 (centres undefined)	0	+	0	0	0	103
CN(C)S(=O)(=O)c1ccc(C(=O)Nc2ccccc2[N+](=O)[O-])cc1	0	0	0	0	65.7	0
O=C(NN1C(=O)c2ccccc2NC1c1ccccn1)c1ccc([N+](=O)[O-])cc1 (centres undefined)	0	0	0	0	0	0
CCSC1=C(C#N)C(c2ccc(C)s2)CC(=O)N1 (centres undefined)	0	0	0	0	0	-
CC1=C(C(=O)OC(C)C)C(c2cccnc2)C2=C(CCCC2=O)N1 (centres undefined)	0	0	0	0	0	91.2
COc1ccc2c(c1)SCC/C2=C\CN1C(=O)CCC1=O	0	0	0	0	0	0
c1ccc(-c2nc(-c3cccnc3)n[nH]2)cc1	0	0	0	0	0	0
COC(=O)NCC(c1cccnc1)N1CCN(c2ccccc2)CC1 (centres undefined)	0	0	0	0	0	0
O=C(Nc1ccc(N2CCCC2)cc1)c1cccc(F)c1	43.0	0	-	0	0	-
COC(=O)N/N=C/c1ccc(OS(=O)(=O)c2ccc(C)cc2)c(OC)c1	0	0	0	0	0	0
Cc1ccc2sc(N(CCCN(C)C)C(=O)c3ccc(S(=O)(=O)N(C)C)cc3)nc2c1C	0	0	0	0	73.6	0
CCOC(=O)C1=NN(c2ccccc2)C(=O)/C1=C\c1ccc(N(C)C)cc1	0	0	0	0	89	0
CC1CSc2n(-c3cccc(C(F)(F)F)c3)cc(-c3ccccc3)[n+]21 (centres undefined)	0	0	0	0	87	0
COc1ccc(NC(=O)CN2CCc3ccccc3C2)cc1S(=O)(=O)N1CCOCC1	0	0	-	0	70	0
COc1ccc([C@@]2(O)c3c(ccc(CC=C(C)C)c3O)NC(=O)[C@@H]2OC)cc1	-	-	0	0	-	0
CCN1CCCC1CNC(=O)Cn1cnc2sc(C)c(S(=O)(=O)N3CCC(C)CC3)c2c1=O (centres undefined)	0	0	0	0	0	0
Cc1nonc1NC(=O)c1ccc(Cl)c(S(=O)(=O)N2CCCCC2)c1	0	0	0	0	0	0
CCCCN(C)CCCNC(=O)/C=C1\Sc2ccccc2NC1=O	0	0	0	0	0	0
CCOC(=O)CCSc1cc(C)c2ccccc2n1	0	0	0	0	0	0
COc1cc2oc3ccccc3c2cc1N(CC(=O)N1CCCCC1)S(=O)(=O)c1ccc(C)cc1	0	0	0	0	0	0
